In ChEMBL document CHEMBL1127623, “Synthesis and structure-activity relationships of the novel homopropargylamine antimycotics” (1994):
In brackets after ≈: the same amount, converted by molar mass.

Assays:
[1] = test system: Aspergillus fumigatus; assay: Tested in vitro for minimum inhibitory concentration against Aspergillus fumigatus; format: functional
Summary of the method: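 Tube dilution in Sabouraud's dextrose broth (pH 6.5). Compounds were dissolved in DMSO and serially diluted in medium. The inoculum was harvested by spatula from Kimmig agar cultures grown 21 days at 30 °C. Tubes were read after 72 h at 30 °C. MIC was the lowest concentration with no macroscopically detectable growth.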

[2] = test system: Candida albicans; assay: Tested in vitro for minimum inhibitory concentration against candida albicans 124; format: functional
Summary of the method: (§1)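 Yeast broth dilution in malt extract broth (pH 4.8) in glass tubes, with compounds in DMSO serially diluted in medium. Blastospores came from cultures shaken about 30 h at 37 °C in yeast nitrogen base. Growth was read after 48 h at 30 °C. MIC was the lowest concentration without macroscopically visible growth.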

[3] = test system: Candida parapsilosis; assay: Tested in vitro for minimum inhibitory concentration against candida parapsilosis 39; format: functional; conditions: Lodderomyces parapsilosis; summary of the method: as §1
[4] = test system: Microsporum canis; assay: Tested in vitro for minimum inhibitory concentration against microsporum canis; format: functional
Summary of the method: (§2)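 Serial dilutions were made from DMSO solutions into Sabouraud's dextrose broth (pH 6.5) in glass tubes. Inoculum was taken by spatula from Kimmig agar cultures grown 21 days at 30 °C. Incubation was 7 days at 30 °C. MIC was the lowest concentration at which growth was macroscopically undetectable.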

[5] = test system: Sporothrix schenckii; assay: Tested in vitro for minimum inhibitory concentration against sporothrix schenck ii; format: functional; summary of the method: as §2
[6] = test system: Candida albicans; assay: Tested in vitro for minimum inhibitory concentration against candida albicans 9; format: functional; summary of the method: as §1
[7] = test system: Trichophyton mentagrophytes; assay: Tested in vitro for minimum inhibitory concentration against Trichophyton mentagrophytes

Structure (SMILES) | MIC [1] | MIC [2] | MIC [3] | MIC [4] | MIC [5] | MIC [6] | MIC [7]
CC(C#CC(C)(C)C)CN(C)Cc1cccc2ccccc12 (configuration not stated) | > 200 µg/mL | > 200 µg/mL | 200 µg/mL (≈ 682 µM) | 0.8 µg/mL (≈ 2.73 µM) | 12.5 µg/mL (≈ 42.6 µM) | > 200 µg/mL | 0.8 µg/mL (≈ 2.73 µM)
CCN(Cc1cccc2ccccc12)C(=O)OCCC#CC(C)(C)C | > 200 µg/mL | > 200 µg/mL | 25 µg/mL (≈ 74.1 µM) | 100 µg/mL (≈ 296 µM) | > 200 µg/mL | > 200 µg/mL | 100 µg/mL (≈ 296 µM)
CN(CC#CC(C)(C)C)CCc1cccc2ccccc12 | > 50 µg/mL | 100 µg/mL (≈ 358 µM) | 50 µg/mL (≈ 179 µM) | 1.56 µg/mL (≈ 5.58 µM) | 6.25 µg/mL (≈ 22.4 µM) | 50 µg/mL (≈ 179 µM) | 1.56 µg/mL (≈ 5.58 µM)
CN(CCC#CC(C)(C)C)CCc1cccc2ccccc12 | 50 µg/mL (≈ 170 µM) | 200 µg/mL (≈ 682 µM) | 100 µg/mL (≈ 341 µM) | 3.13 µg/mL (≈ 10.7 µM) | 12.5 µg/mL (≈ 42.6 µM) | 100 µg/mL (≈ 341 µM) | 0.8 µg/mL (≈ 2.73 µM)
CC(CC#CC(C)(C)C)N(C)Cc1cccc2ccccc12 (configuration not stated) | > 200 µg/mL | > 200 µg/mL | 100 µg/mL (≈ 341 µM) | 1.56 µg/mL (≈ 5.32 µM) | > 200 µg/mL | 200 µg/mL (≈ 682 µM) | 1.56 µg/mL (≈ 5.32 µM)
CN(CCCCC#CC(C)(C)C)Cc1cccc2ccccc12 | > 200 µg/mL | > 200 µg/mL | > 200 µg/mL | 25 µg/mL (≈ 81.3 µM) | > 200 µg/mL | 200 µg/mL (≈ 650 µM) | 12.5 µg/mL (≈ 40.7 µM)
CN(CC#CC(C)(C)C)Cc1cccc2ccccc12 | > 200 µg/mL | > 200 µg/mL | > 200 µg/mL | 25 µg/mL (≈ 94.2 µM) | > 200 µg/mL | 200 µg/mL (≈ 754 µM) | 12.5 µg/mL (≈ 47.1 µM)
CN(C/C=C/C#CC(C)(C)C)Cc1cccc2ccccc12 [TERBINAFINE] | 0.8 µg/mL (≈ 2.75 µM) | 25 µg/mL (≈ 85.8 µM) | 0.8 µg/mL (≈ 2.75 µM) | 0.006 µg/mL (≈ 0.0206 µM) | 0.4 µg/mL (≈ 1.37 µM) | 6.25 µg/mL (≈ 21.4 µM) | 0.003 µg/mL (≈ 0.0103 µM)

Continued by falling MIC [1], values first:

MIC [1] | MIC [2] | MIC [3] | MIC [4] | MIC [5] | MIC [6] | MIC [7] | Structure (SMILES)
50 µg/mL (≈ 170 µM) | 200 µg/mL (≈ 682 µM) | 0.8 µg/mL (≈ 2.73 µM) | 0.2 µg/mL (≈ 0.682 µM) | 1.56 µg/mL (≈ 5.32 µM) | > 200 µg/mL | 0.05 µg/mL (≈ 0.17 µM) | CN(CCCC#CC(C)(C)C)Cc1cccc2ccccc12
50 µg/mL (≈ 172 µM) | > 200 µg/mL | 6.25 µg/mL (≈ 21.4 µM) | 0.5 µg/mL (≈ 1.72 µM) | 1.56 µg/mL (≈ 5.35 µM) | > 200 µg/mL | 0.05 µg/mL (≈ 0.172 µM) | C=C(C#CC(C)(C)C)CN(C)Cc1cccc2ccccc12
1.56 µg/mL (≈ 5.86 µM) | > 200 µg/mL | > 200 µg/mL | 0.4 µg/mL (≈ 1.5 µM) | > 200 µg/mL | 200 µg/mL (≈ 751 µM) | 0.4 µg/mL (≈ 1.5 µM) | CC(C)(C)C#CCCOCc1cccc2ccccc12
0.2 µg/mL (≈ 0.586 µM) | 12.5 µg/mL (≈ 36.6 µM) | 0.4 µg/mL (≈ 1.17 µM) | 0.006 µg/mL (≈ 0.0176 µM) | 3.13 µg/mL (≈ 9.17 µM) | 6.25 µg/mL (≈ 18.3 µM) | 0.01 µg/mL (≈ 0.0293 µM) | CN(CCC#CC(C)(C)c1ccccc1)Cc1cccc2ccccc12
0.2 µg/mL (≈ 0.682 µM) | 200 µg/mL (≈ 682 µM) | 3.13 µg/mL (≈ 10.7 µM) | 0.02 µg/mL (≈ 0.0682 µM) | 12.5 µg/mL (≈ 42.6 µM) | 50 µg/mL (≈ 170 µM) | 0.05 µg/mL (≈ 0.17 µM) | CCN(CCC#CC(C)(C)C)Cc1cccc2ccccc12
0.1 µg/mL (≈ 0.358 µM) | 50 µg/mL (≈ 179 µM) | 1.56 µg/mL (≈ 5.58 µM) | 0.01 µg/mL (≈ 0.0358 µM) | 3.13 µg/mL (≈ 11.2 µM) | 50 µg/mL (≈ 179 µM) | 0.006 µg/mL (≈ 0.0215 µM) | CN(CCC#CC(C)(C)C)Cc1cccc2ccccc12
0.1 µg/mL (≈ 0.341 µM) | 50 µg/mL (≈ 170 µM) | 1.56 µg/mL (≈ 5.32 µM) | 0.01 µg/mL (≈ 0.0341 µM) | 3.13 µg/mL (≈ 10.7 µM) | 12.5 µg/mL (≈ 42.6 µM) | 0.006 µg/mL (≈ 0.0204 µM) | CCC(C)(C)C#CCCN(C)Cc1cccc2ccccc12
0.05 µg/mL (≈ 0.163 µM) | 25 µg/mL (≈ 81.3 µM) | 0.4 µg/mL (≈ 1.3 µM) | 0.003 µg/mL (≈ 0.00976 µM) | 1.56 µg/mL (≈ 5.07 µM) | 12.5 µg/mL (≈ 40.7 µM) | 0.003 µg/mL (≈ 0.00976 µM) | CCCC(C)(C)C#CCCN(C)Cc1cccc2ccccc12
